The results in this text go back to ChEMBL document CHEMBL1126933, “Syntheses and biological activities of potent potassium channel openers derived from (+/-)-2-oxo-1-pyridin-3-yl-cyclohexanecarbothioic acid methylamide: new potassium channel openers” (1993).

By IC90 is commonly meant the concentration needed for an effect of 90%.

For this experiment, the species on record is Rattus norvegicus. As to the kind of experiment: In vitro relaxation of de-endothelialized rat aortic strips toned with 20 mM KCl. It is filed as functional. The note with it: Aorta. Summed up: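 Rat aortic rings cut into transverse strips, endothelium removed by gentle rubbing. Strips held in Krebs bicarbonate buffer at 37 °C, gassed with 95% O2/5% CO2, isometric tension recorded. Equilibrated 90 min at 2 g resting tension, then contracted with 20 mmol KCl. At maximal contraction, relaxation measured by cumulative concentration-response, each next concentration added once the previous one reached maximal effect.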

In turn, `CNC(=S)[C@@]1(c2cccnc2)CCCC[S+]1[O-]` (some centres undefined) registered an IC90 of 400 nM.

Turning to `C/N=C(/S)[C@@]1(c2cccnc2)CCCC[C@@H]1CCO`, it took 1700 nM to reach the 90% level (IC90). Molecule `C/N=C(/S)[C@@]1(c2cccnc2)CCCC[C@@H]1CCNC(=O)c1ccccc1` gave an IC90 of 300 nM. Against the preceding molecule, the IC90 is about 5.7-fold lower.

In turn, `C/N=C(/S)C1(c2cccnc2)CCCCC1=O` (centres undefined) yielded an IC90 of 800 nM. This IC90 is about 2.7-fold higher than that of the molecule before. Molecule `C/N=C(/S)[C@@]1(c2cccnc2)CCCC[C@@H]1CCNC(=O)c1ccc(F)cc1` registered an IC90 of 500 nM. Compared with the last molecule, the IC90 is about 1.6-fold lower. Regarding `C/N=C(/S)C1(c2cccnc2)CCCC/C1=C\CSc1ccccc1` (centres undefined), the concentration for an effect of 90% (IC90) came to 3 nM. Compared with the last molecule, the IC90 is about 170-fold lower. Then `C/N=C(/S)[C@@]1(c2cccnc2)CCCC[C@@H]1CCNS(C)(=O)=O`, with 170 nM; and `C/N=C(/NCC[C@H]1CCCC[C@@]1(/C(S)=N\C)c1cccnc1)NS(=O)(=O)c1ccccc1`, with 300 nM.

On to `C/N=C(/S)[C@@]1(c2cccnc2)CCCC[C@@H]1C/C=N/OCc1ccccc1`, for which the IC90 was found to be 30 nM. Regarding `C/N=C(/S)[C@@]1(c2cccnc2)CCCC[C@@H]1CCOC(=O)c1ccc(F)cc1`, the 90% effect concentration (IC90) is 100 nM. Molecule `C/N=C(/S)[C@@]1(c2cccnc2)CCCC[C@@H]1CCNS(=O)(=O)c1cccs1` showed an IC90 of 1 nM. In turn, `C/N=C(/S)[C@@]1(c2cccnc2)CCCC[C@@H]1CCNS(=O)(=O)c1ccc(Cl)cc1` had an IC90 of 30 nM. Take `C/N=C(/S)[C@@]1(c2cccnc2)CCCC[C@@H]1CCNC(=O)Cc1ccccc1`: the IC90 stood at 300 nM. Consider `C/N=C(/S)[C@@]1(c2cccnc2)CCCC[C@@H]1CCNS(=O)(=O)c1ccc([N+](=O)[O-])cc1`, for which the IC90 came to 300 nM. Turning to `CNC(=S)[C@@]1(c2cccnc2)CCCC[C@@H]1CCNS(=O)(=O)c1ccc(OC)cc1`, the IC90 is 300 nM. To `C/N=C(/S)[C@@]1(c2cccnc2)CCCC[C@@H]1CCN1C(=O)COCC1=O` belongs 100 nM.

For `C/N=C(/S)[C@@]1(c2cccnc2)CCCC[C@@H]1CCNS(=O)(=O)c1cccnc1`, the IC90 amounted to 3 nM. This IC90 is about 33-fold lower than that of the molecule before. `C/N=C(/S)C1(c2cccnc2)CCCC/C1=C\COc1ccc(O)cc1` (centres undefined) registered an IC90 of 300 nM. Against the preceding molecule, the IC90 is about 100-fold higher. To `C/N=C(/S)[C@@]1(c2cccnc2)CCCC[C@@H]1CCNS(=O)(=O)c1ccccc1` belongs 0.3 nM.

In turn, `C/N=C(/S)[C@@]1(c2cccnc2)CCCC[C@@H]1CCNS(=O)(=O)c1ccc(F)cc1` registered an IC90 of 7 nM. Then `C/N=C(/S)[C@@]1(c2cccnc2)CCCC[C@@H]1CC#N`, with 300 nM. The molecule `C/N=C(/NCC[C@H]1CCCC[C@@]1(/C(S)=N\C)c1cccnc1)NS(C)(=O)=O` displayed an IC90 of 30 nM. Molecule `C/N=C(/S)C1(c2cccnc2)CCCC/C1=C\C=O` (centres undefined) registered an IC90 of 8000 nM. To `CNC(=S)[C@@]1(c2cccnc2)CCCC[C@@H]1CC(=O)OC` belongs 300 nM; to `C/N=C(/S)C1(c2cccnc2)CCCC/C1=C\C=N\OCC(O)CO` (centres undefined), 3000 nM; to `C/N=C(/S)[C@@]1(c2cccnc2)CCCC[C@@H]1CCNC(C)=O`, 130 nM. To `C/N=C(/S)C1(c2cccnc2)CCCC/C1=C\C#N` (centres undefined) belongs 10000 nM; to `C/N=C(/S)[C@@]1(c2cccnc2)CCCC[C@@H]1CCNc1ccccc1`, 3 nM. For the molecule `C/N=C(/S)[C@@]1(c2cccnc2)CCCC[C@@H]1CCN`, the IC90 was determined as 10000 nM. `C/N=C(/S)[C@@]1(c2cccnc2)CCCC[C@@H]1CCNS(=O)(=O)c1ccc(F)c(F)c1` gave an IC90 of 10 nM. To `C/N=C(/S)[C@@]1(c2cccnc2)CCCC[C@@H]1CCNC(=O)C(C)C` belongs 300 nM; to `C/N=C(/S)C1(c2cccnc2)CCCC/C1=C\COc1ccc([N+](=O)[O-])cc1` (centres undefined), 100 nM; to `C/N=C(/S)C1(c2cccnc2)CCCC/C1=C\C=N\OCc1ccc(F)cc1` (centres undefined), 100 nM. `C/N=C(/S)[C@@]1(c2cccnc2)CCCC[C@@H]1CCOC(=O)c1ccccc1` had a 90% effect concentration (IC90) of 30 nM. For the molecule `C/N=C(/S)[C@@]1(c2cccnc2)CCCC[C@@H]1CCOC(C)=O`, the 90% effect concentration (IC90) was determined as 30 nM. Consider `C/N=C(/S)[C@@]1(c2cccnc2)CCCC[C@@H]1C/C=C/c1ccc(F)cc1`, for which the concentration for an effect of 90% (IC90) was determined as 10 nM. This IC90 is about 3-fold lower than that of the molecule before. `C/N=C(/S)[C@@]1(c2cccnc2)CCCC[C@@H]1C/C=C/c1ccccc1` showed an IC90 of 100 nM. `C/N=C(/S)C1(c2cccnc2)CCCC/C1=C\COc1ccccc1` (centres undefined) showed an IC90 of 65 nM. The molecule `C/N=C(/S)C1(c2cccnc2)CCCC/C1=C\CO` (centres undefined) registered an IC90 of 10000 nM. This IC90 lies about 150-fold higher than the previous one.
